Experimental data taken from ChEMBL document CHEMBL3621107, “Ring fusion strategy for synthesis and lead optimization of sulfur-substituted anthra[1,2-c][1,2,5]thiadiazole-6,11-dione derivatives as promising scaffold of antitumor agents” (Eur J Med Chem, 2015).

What was measured:
HOP-62 = test: Cytotoxicity against human HOP62 cells assessed as cell growth at 10 uM after 48 hrs by SRB assay relative to control; assay type: functional; details: HOP-62, 48 h, read-out: Activity
Method in brief: (§1)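 First-stage NCI-60 screen by the NCI Developmental Therapeutics Program. Each compound was tested once at a single concentration of 10 μM against the 60-cell-line panel. Growth percentage was reported for each cell line.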

NCI/ADR-RES = test: Cytotoxicity against human NCI/ADR-RES cells assessed as cell growth at 10 uM after 48 hrs by SRB assay relative to control; assay type: functional; details: read-out: Activity
Method in brief: (§2)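 First-stage NCI DTP one-dose screen against the 60 human tumour cell line panel. Compounds were tested at a single 10 μM level, and results are given as growth percentage.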

UACC-257 = test: Cytotoxicity against human UACC257 cells assessed as cell growth at 10 uM after 48 hrs by SRB assay relative to control; assay type: functional; details: UACC-257, 48 h, read-out: Activity
Method in brief: (§3)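 NCI-60 one-dose screen run by NCI DTP: each cell line exposed to a single 10 µM dose, and percentage growth recorded against untreated growth.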

UACC-62 = test: Cytotoxicity against human UACC62 cells assessed as cell growth at 10 uM after 48 hrs by SRB assay relative to control; assay type: functional; details: UACC-62, 48 h, read-out: Activity; method in brief: as §3
A549 = test: Cytotoxicity against human A549 cells assessed as cell growth at 10 uM after 48 hrs by SRB assay relative to control; assay type: functional; details: A549, 48 h, read-out: Activity; method in brief: as §1
UO-31 = test: Cytotoxicity against human UO31 cells assessed as cell growth at 10 uM after 48 hrs by SRB assay relative to control; assay type: functional; details: UO-31, 48 h, read-out: Activity; method in brief: as §3
OVCAR-5 = test: Cytotoxicity against human OVCAR5 cells assessed as cell growth at 10 uM after 48 hrs by SRB assay relative to control; assay type: functional; details: OVCAR-5, 48 h, read-out: Activity; method in brief: as §2
OVCAR-8 = test: Cytotoxicity against human OVCAR8 cells assessed as cell growth at 10 uM after 48 hrs by SRB assay relative to control; assay type: functional; details: OVCAR-8, 48 h, read-out: Activity; method in brief: as §2
SK-OV-3 = test: Cytotoxicity against human SKOV3 cells assessed as cell growth at 10 uM after 48 hrs by SRB assay relative to control; assay type: functional; details: SK-OV-3, 48 h, read-out: Activity; method in brief: as §2
HCT-15 = test: Cytotoxicity against human HCT15 cells assessed as cell growth at 10 uM after 48 hrs by SRB assay relative to control; assay type: functional; details: HCT-15, 48 h, read-out: Activity; method in brief: as §1
786-0 = test: Cytotoxicity against human 786-0 cells assessed as cell growth at 10 uM after 48 hrs by SRB assay relative to control; assay type: functional; details: 786-0, 48 h, read-out: Activity; method in brief: as §1
SK-MEL-28 = test: Cytotoxicity against human SK-MEL-28 cells assessed as cell growth at 10 uM after 48 hrs by SRB assay relative to control; assay type: functional; details: SK-MEL-28, 48 h, read-out: Activity; method in brief: as §2
NCI-H226 = test: Cytotoxicity against human NCI-H226 cells assessed as cell growth at 10 uM after 48 hrs by SRB assay relative to control; assay type: functional; details: NCI-H226, 48 h, read-out: Activity; method in brief: as §2
TK-10 = test: Cytotoxicity against human TK10 cells assessed as cell growth at 10 uM after 48 hrs by SRB assay relative to control; assay type: functional; details: TK-10, 48 h, read-out: Activity; method in brief: as §3
SNB-19 = test: Cytotoxicity against human SNB19 cells assessed as cell growth at 10 uM after 48 hrs by SRB assay relative to control; assay type: functional; details: SNB-19, 48 h, read-out: Activity; method in brief: as §3
SK-MEL-2 = test: Cytotoxicity against human SK-MEL-2 cells assessed as cell growth at 10 uM after 48 hrs by SRB assay relative to control; assay type: functional; details: SK-MEL-2, 48 h, read-out: Activity; method in brief: as §2
COLO 205 = test: Cytotoxicity against human COLO205 cells assessed as cell growth at 10 uM after 48 hrs by SRB assay relative to control; assay type: functional; details: COLO 205, 48 h, read-out: Activity; method in brief: as §1
PC-3 = test: Cytotoxicity against human PC3 cells after 48 hrs by SRB assay; assay type: functional, cell-based; details: PC-3, 48 h
Method in brief: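 Second-stage NCI-60 panel run by the NCI Developmental Therapeutics Program, covering nine tumour subpanels. Five concentrations were tested: 0.01, 0.1, 1, 10 and 100 μM. Percentage growth at each level was plotted against log10 drug concentration. GI50, TGI and LC50 were read from these dose-response curves. Subpanel MID values were divided into the full-panel MID to give selectivity ratios.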

SN12C = test: Cytotoxicity against human SN12C cells assessed as cell growth at 10 uM after 48 hrs by SRB assay relative to control; assay type: functional; details: read-out: Activity; method in brief: as §2
MDA-MB-231 = test: Cytotoxicity against human MDA-MB-231 cells assessed as cell growth at 10 uM after 48 hrs by SRB assay relative to control; assay type: functional; details: MDA-MB-231, 48 h, read-out: Activity; method in brief: as §2
HCT-116 = test: Cytotoxicity against human HCT116 cells assessed as cell growth at 10 uM after 48 hrs by SRB assay relative to control; assay type: functional; details: HCT-116, 48 h, read-out: Activity; method in brief: as §1
Malme-3M = test: Cytotoxicity against human MALME-3M cells assessed as cell growth at 10 uM after 48 hrs by SRB assay relative to control; assay type: functional; details: read-out: Activity; method in brief: as §1
MCF7 = test: Cytotoxicity against human MCF7 cells assessed as cell growth at 10 uM after 48 hrs by SRB assay relative to control; assay type: functional; details: MCF7, 48 h, read-out: Activity; method in brief: as §1
SF-539 = test: Cytotoxicity against human SF539 cells assessed as cell growth at 10 uM after 48 hrs by SRB assay relative to control; assay type: functional; details: SF-539, 48 h, read-out: Activity; method in brief: as §2
NCI-H23 = test: Cytotoxicity against human NCI-H23 cells assessed as cell growth at 10 uM after 48 hrs by SRB assay relative to control; assay type: functional; details: NCI-H23, 48 h, read-out: Activity; method in brief: as §2
SR = test: Cytotoxicity against human SR cells assessed as cell growth at 10 uM after 48 hrs by SRB assay relative to control; assay type: functional; details: read-out: Activity; method in brief: as §3
KM12 = test: Cytotoxicity against human KM12 cells assessed as cell growth at 10 uM after 48 hrs by SRB assay relative to control; assay type: functional; details: KM12, 48 h, read-out: Activity; method in brief: as §1
HL-60(TB) = test: Cytotoxicity against human HL-60(TB) cells assessed as cell growth at 10 uM after 48 hrs by SRB assay relative to control; assay type: functional; details: HL-60, 48 h, read-out: Activity
Method in brief: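 NCI Developmental Therapeutics Program 60-cell-line screen, first stage: a single dose of 10 μM against the panel, reported as percentage growth.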

NCI-H460 = test: Cytotoxicity against human NCI-H460 cells assessed as cell growth at 10 uM after 48 hrs by SRB assay relative to control; assay type: functional; details: NCI-H460, 48 h, read-out: Activity; method in brief: as §2

Row | SMILES | growth at 10 µM (HOP-62) [%] | growth at 10 µM (NCI/ADR-RES) [%] | growth at 10 µM (UACC-257) [%] | growth at 10 µM (UACC-62) [%] | growth at 10 µM (A549) [%] | growth at 10 µM (UO-31) [%] | growth at 10 µM (OVCAR-5) [%] | growth at 10 µM (OVCAR-8) [%] | growth at 10 µM (HCT-15) [%] | growth at 10 µM (786-0) [%] | growth at 10 µM (SK-MEL-28) [%] | growth at 10 µM (NCI-H226) [%] | growth at 10 µM (TK-10) [%] | growth at 10 µM (SNB-19) [%] | growth at 10 µM (SK-MEL-2) [%] | growth at 10 µM (COLO 205) [%] | IC50 (PC-3) [µM] | growth at 10 µM (SN12C) [%] | growth at 10 µM (MDA-MB-231) [%] | growth at 10 µM (HCT-116) [%] | also measured
1 | O=C1c2ccccc2C(=O)c2c1cc(Sc1cccc(Cl)c1)c1nsnc21 | 42.1 | -15.1 | -84.6 | -65 | 107 | -74.8 | 109 | -22.9 | 18 | -2.06 | 25 | 78.1 | 53.8 | 56.9 | -53.2 | 106 | 5.64 | -66.2 | -29.1 | -67.8 | growth at 10 µM (SK-OV-3): 95.4%; growth at 10 µM (Malme-3M): -86.6%; growth at 10 µM (MCF7): -69.4%; growth at 10 µM (SF-539): -52.7%; growth at 10 µM (NCI-H23): -26.9%
2 | CCOc1cccc(Sc2cc3c(c4nsnc24)C(=O)c2ccccc2C3=O)c1 | 91.9 | 102 | 126 | 109 | 111 | 76.7 | 117 | 112 | 103 | 100 | 112 | 90.5 | 125 | 103 | 103 | 106 | > 15 | 105 | 101 | 101 | growth at 10 µM (SK-OV-3): 99.4%; growth at 10 µM (Malme-3M): 109%; growth at 10 µM (MCF7): 78.8%; growth at 10 µM (SF-539): 93.7%; growth at 10 µM (NCI-H23): 94.1%
3 | Cc1ccc(Sc2cc3c(c4nsnc24)C(=O)c2ccccc2C3=O)c(C)c1 | 79.3 | 97.8 | 122 | 94.5 | 110 | 65.7 | 106 | 105 | 83 | 105 | 119 | 1.5 | 127 | 102 | 98.5 | 107 | > 15 | 98.7 | 92.3 | 94.5 | growth at 10 µM (SR): 70.3%; growth at 10 µM (SK-OV-3): 110%; growth at 10 µM (KM12): 96.4%; growth at 10 µM (HL-60(TB)): 99.9%; growth at 10 µM (NCI-H460): 102%; growth at 10 µM (Malme-3M): 108%; growth at 10 µM (MCF7): 79.8%; growth at 10 µM (SF-539): 100%; growth at 10 µM (NCI-H23): 89.4%
4 | O=C1c2ccccc2C(=O)c2c1cc(SCc1ccc(Cl)cc1)c1nsnc21 | 89.2 | 95.7 | 78.7 | 102 | 101 | 68.5 | 104 | 94.2 | 97.9 | 118 | 95.3 | 82.1 | 122 | 104 | 110 | 99.9 | > 15 | 93.6 | 95.2 | 115 | growth at 10 µM (SR): 63.7%; growth at 10 µM (KM12): 105%; growth at 10 µM (HL-60(TB)): 57.4%; growth at 10 µM (NCI-H460): 105%; growth at 10 µM (Malme-3M): 86.4%; growth at 10 µM (MCF7): 83%; growth at 10 µM (SF-539): 98%; growth at 10 µM (NCI-H23): 82.1%
5 | COc1cccc(Sc2cc3c(c4nsnc24)C(=O)c2ccccc2C3=O)c1 | 61.8 | 92.7 | 104 | 87.7 | 110 | 75.5 | 123 | 97.3 | 71.9 | 103 | 102 | 95.3 | 131 | 106 | 82.6 | 110 | > 15 | 95.9 | 87.1 | 85.7 | growth at 10 µM (SR): 36.1%; growth at 10 µM (SK-OV-3): 110%; growth at 10 µM (KM12): 97.1%; growth at 10 µM (HL-60(TB)): 84.5%; growth at 10 µM (NCI-H460): 100%; growth at 10 µM (Malme-3M): 113%; growth at 10 µM (MCF7): 72.8%; growth at 10 µM (SF-539): 107%; growth at 10 µM (NCI-H23): 76.4%
